Screening data as filed in PubChem.
GRK2 aptamer HTS: blocks RNA aptamer binding to human GRK2. inhibition of aptamer binding, % at 10 µM. AID 488847. P25098. 0.59% of 330,000 active. bead flow cytometry, FAM-aptamer displacement from GRK2;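 active = inhibition of aptamer binding above 40%, roughly 3 SD of noise, on plates passing a quality check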;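 also: median bead fluorescence of bound FAM aptamer so fluorescent compounds give negative values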
Rin1 Abl inh: inhibitors of human Rin1-Abl protein interaction; TR-FRET Rin1/Abl binding, biochemical; P00519+Q13671; AID 588664; inhibition, % at 7.35 µM; 0.4% of 360,000 active; in the data active = inhibition above about 5%, passing the limit was not always enough
T cell modulator: T cell immune modulation candidate. 2C CD8+ T cell-vesicle binding, flow cytometry; stronger effect = lower value. response (vesicle binding), % at 7 µM. 0.068% of 330,000 active. AID 2052;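 active = response, share of CD8 T cells binding vesicles, and their 90th percentile fluorescence all below set limits, cut at about 80% in these data, passing the limit was not always enough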;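 also: values below 100% mean blocked vesicle binding to the CD8+ T cells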
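Assay system – 2C mouse CD8+ T cells · Also added – QL9-loaded Drosophila micro-vesicles · Timing – Cell–vesicle co-incubation 1.5 h at 37 °C, staining 20 min on ice · Signal – flow cytometry of vesicle-bound cells · Measure – percent CD8+ FL2 mean versus row control · Controls – Peptide-free naked vesicles (low) and QL9 vesicles with 0.7% DMSO vehicle (high)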
Rce1 inhib: yeast Ras-converting enzyme inhibition; Q03530; yeast membranes, quenched prenylated peptide cleavage fluorescence; calls only; 0.27% of 290,000 active; AID 2563;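 active = fall in fluorescence gain of 50% or more versus controls, with final raw signal at or below 3038400; inconclusive = same 50% fall but final raw signal above 3038400; inactive = fall in fluorescence gain under 50%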;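 also: plate controls were neutral control wells for no effect and wells lacking membranes for full effect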
SKN-1 inh: blocks SKN-1 activity in C. elegans. C. elegans VP596 Pgst-4::GFP/RFP ratio, acrylamide-induced, 24 h. inhibition, % at 21.8 µM. 0.49% of 360,000 active. AID 624304;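 active = interference check ratio from 0.5 to 1.5 plus GFP to RFP signal ratio inhibition reaching or exceeding a fixed threshold, cut at about 30% in these data, passing the limit was not always enough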
Myeloid diff MLP: compounds promoting myeloid differentiation; ER-HoxA9 myeloid progenitors, lysozyme-GFP differentiation, flow cytometry; calls only at 10 µM; 1% of 360,000 active;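 active = normalized GFP-positive differentiation at or above the plate's own cutoff, the solvent-only control mean plus 3 SD; inconclusive = no clear call, values can overlap the other calls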;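 also: cells exposed to compound for four days before flow analysis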
The depositor's hits bear a star; i = inactive; u = inconclusive; x = not tested or not shown; + = active, no number. Compounds with a hit are over-represented: about 2.6% of the library has one in this group of screens.

SMILES | GRK2 aptamer HTS | Rin1 Abl inh | T cell modulator | Rce1 inhib | SKN-1 inh | Myeloid diff MLP
COc1ccc(NC(=O)c2cccnc2)cc1 | 0.0 | -1.1 | 210.2 | i | -3.2 | i
CC(C)=NNc1nc(-c2ccc(N3C(=O)CCC3=O)cc2)cs1 | 1.0 | 3.2 | 734.0 | i | 12.3 | i
O=S(=O)(Cc1ccccc1)CS(=O)(=O)Cc1ccccc1 | x | 8.0 | x | x | 5.4 | i
O=C(CNS(=O)(=O)c1cccc(F)c1)OCC(=O)N1CCCC1=O | 2.0 | -3.6 | i | x | -7.1 | i
COC(=O)c1cc(NC(=O)CN(c2ccc3c(c2)OCO3)S(C)(=O)=O)ccc1Cl | 0.0 | -2.2 | 427.2 | i | 35.8* | i
COc1ccc(-c2cn(-c3ccc(C)cc3)c(=O)n2CC(=O)Nc2ccc(OC)cc2OC)cc1 | 3.0 | -0.2 | 193.6 | i | 37.9* | i
CCN(c1ccc(N=Cc2c(O)n(Cc3ccc(OC)cc3)c(=O)c3ccccc23)cc1)C(C)C | x | -4.3 | x | x | 7.2 | +
O=C(CSc1nnc(COc2cccc3ccccc23)o1)N1c2ccccc2CCc2ccccc21 | 2.0 | 4.6 | 340.8 | i | 44.5* | i
Cc1ccc(C)c(N2CCN(S(=O)(=O)c3c(C(=O)N4CCCCC4)c(C)n(C)c3C)CC2)c1 | 25.0 | 3.5 | 323.0 | i | 22.4 | i
COc1ccc(OC)c(NC(=O)C(=O)NNC(=O)C23CC4CC(CC(C4)C2)C3)c1 | 2.0 | 0.2 | 175.6 | i | -10.3 | i
CN(C)S(=O)(=O)c1cc(NC(=O)CSc2ncc(C(F)(F)F)cc2Cl)ccc1Cl | 0.0 | -1.9 | 209.3 | i | 10.2 | +
CCOC(=O)C1CCC(CN(Cc2ccccc2C)S(=O)(=O)c2ccc([N+](=O)[O-])cc2)CC1 (centres undefined) | 4.0 | 0.6 | 590.8 | i | 1.3 | +
CCc1nc2c(s1)CCc1onc(-c3ccc(Cl)cc3)c1-2 | 1.0 | -1.4 | 621.0 | i | 5.3 | i
CC(C)(C)CC(=O)NC(=S)N1CCCCCC1 | 0.0 | -1.8 | 252.2 | i | 81.2* | i
CCOC(=O)c1cn2ccc(C)cc2n1 | 0.0 | 2.7 | 493.7 | i | -5.2 | i
CSc1nsc(/C=C/Nc2ccc(C(=O)O)cc2)c1C#N | 3.0 | -0.9 | 0.0 | i | 14.2 | i
Cc1c(OC(=O)CNC(=O)OC(C)(C)C)ccc2c3c(c(=O)oc12)CCC3 | 0.0 | -3.3 | 175.2 | i | 45.0* | i
COc1cccc(NC(=O)C2(C)CCN2C(=O)C2CCCCC2)c1 (centres undefined) | x | -1.2 | x | x | 24.9 | i
CCCCc1cc(=O)oc2c(C)c(OCc3nn[nH]n3)ccc12 | 0.0 | -1.9 | i | i | -6.6 | i
COc1cccc(/C(O)=C/c2nc3ccc(C(=O)NCCc4cccc(C)c4)cc3[nH]c2=O)c1 | 14.0 | -0.9 | 468.0 | i | -15.8 | +
COc1ccccc1OCCNC(=O)C(CCSC)NS(=O)(=O)c1ccccc1F (centres undefined) | 0.0 | -2.1 | 265.4 | i | 12.3 | i
CSCC[C@H](NC(=O)OC(C)(C)C)C(=O)NCC1CCC(C(=O)N[C@@H](Cc2ccccc2)C(=O)O)CC1 (some centres undefined) | 0.0 | 3.1 | 79.1 | i | -5.9 | +
O=C(Nc1cc(C(F)(F)F)ccc1N1CCCCC1)C1=COCCO1 | x | -2.3 | x | x | 39.3* | i
COc1ccc(-c2csc(Nc3ccccc3)n2)cc1 | 0.0 | -5.1 | 88.4 | i | 35.5* | i
NNC(=O)c1sc2cc(C(F)(F)F)cnc2c1-c1cccs1 | 4.0 | 0.6 | 207.1 | x | 7.0 | +
SMILES | GRK2 aptamer HTS | Rin1 Abl inh | T cell modulator | Rce1 inhib | SKN-1 inh | Myeloid diff MLP
COc1ccc(C(=O)NN=C2CCCC2)cc1 | 1.0 | -2.6 | 235.5 | i | -8.5 | +
O=C(Nc1ccc(Cl)cc1)Nc1ccc(Br)cn1 | 1.0 | 0.5 | 150.2 | i | 37.1* | i
COCOCCn1cc(CN2CCS(=O)(=O)N(Cc3ccc(-c4cccc(CO)c4)cc3)C(C(C)C)C2=O)nn1 (centres undefined) | x | -2.4 | x | x | 5.8 | i
CCCCn1nc2cc(C(=O)NCCc3cccs3)ccc2c1OCC | 0.0 | 0.7 | 309.4 | i | 6.5 | i
Cn1c(CN2CCOCC2)c(C#N)c2ccccc21 | 2.0 | -1.8 | 141.8 | + | -17.8 | i
O=C(O)Cc1ccc(C(=O)c2ccc(Cl)cc2Cl)s1 | 6.0 | -0.8 | 261.4 | i | -1.1 | i
C(=C\c1nc(-c2ccccc2)no1)/c1ccccc1 | 1.0 | -1.0 | 446.0 | i | 29.4 | i
OCC[C@@H]1C[C@@H](O)[C@H](O)[C@]2(Cc3ccccc3CO2)O1 | 2.0 | -1.2 | 569.9 | i | -2.6 | i
Clc1ccc(CN2CCc3c([nH]c4ccccc34)C2)cc1Cl | 0.0 | -0.4 | 344.8 | + | -2.6 | i
Cc1ccc(C(=O)c2c3ccc([N+](=O)[O-])cc3[n+]([O-])n2CCC(N)=O)cc1 | 0.0 | x | 271.2 | i | x | x
Cn1cccc1C1CCCN1CC(=O)Nc1c(Cl)cc(Cl)cc1Cl (centres undefined) | 0.0 | 0.7 | 257.6 | x | 6.6 | i
CC1(C)N=C(N)N=C(N)N1c1ccc(OCC(=O)N2CCOCC2)c(Cl)c1 | x | -0.7 | x | x | -1.8 | +
Cc1cc2oc(=O)cc(CSc3nnc(C)n3N)c2cc1C(C)C | 1.0 | 1.0 | 266.9 | i | 8.4 | +
COC(=O)c1ccc(NC(=O)c2ccc(OC(C)=O)c(OC)c2)cc1 | 2.0 | 1.8 | 380.4 | i | -3.2 | i
CCOC(=O)c1c(NC(=O)COc2ccccc2F)sc2c1CC(C)(C)NC2(C)C | 0.0 | 3.9 | 174.9 | + | -7.2 | i
COc1c(Cl)cc(Cl)cc1CNc1ccc(S(N)(=O)=O)cc1 | 0.0 | 1.0 | 326.0 | i | 2.0 | i
CC(C)C(NS(=O)(=O)c1c(Cl)cccc1Cl)C(=O)OCC(=O)c1c[nH]c2ccccc12 (centres undefined) | 14.0 | 0.4 | 233.8 | i | 17.4 | +
O=C(CCN1C(=O)/C(=C/c2ccccc2Cl)SC1=S)Nc1ccccc1C(=O)O | 1.0 | -0.1 | 122.7 | i | 39.2* | i
Cc1nn(CC(=O)NC(=O)NC2CCCC(C)C2C)c(=O)c(C#N)c1C (centres undefined) | 2.0 | 1.5 | 925.8 | i | 2.6 | i
COc1ccc(S(=O)(=O)NCc2ccc(C(=O)N3CCc4ccccc4C3)cc2)cc1 | 2.0 | -1.1 | 191.1 | i | 8.9 | i
O=C(/C=C/c1cccs1)c1ccc(N2CCOCC2)cc1 | 0.0 | -1.5 | 169.6 | i | 36.1* | i
CSc1nnc(NC(=O)c2cccc(S(=O)(=O)N3CCOCC3)c2)s1 | 0.0 | -1.6 | 256.4 | i | 14.8 | i
NC(=O)[C@H]1CC2(CC(c3cccc(NC(=O)CC(c4ccccc4)c4ccccc4)c3)=NO2)CN1C(=O)CC(c1ccccc1)c1ccccc1 (some centres undefined) | 2.0 | -0.4 | 711.1 | i | 10.5 | i
COc1ccc(NC(=O)CN(C)S(=O)(=O)c2ccc(Cl)cc2)cn1 | 2.0 | 1.7 | i | x | 18.5 | i
O=C(NCC1CCN(Cc2ccc(F)cc2)CC1)C1CCCN(c2ncnc3c2nc2n3CCCCC2)C1 (centres undefined) | 0.0 | 7.2 | 321.1 | i | -8.6 | i
